PubChem BioAssay
Activity calls are given as the source filed them.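 How the source made its calls, unless noted: active means viability at or below 30% in both replicate assays; inconclusive means viability at or below 30% in just one of the two assays; inactive means the rest.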

Legend:
[1] = reducers of endogenous Her2 protein level, primary screen, SKBR3 breast tumor cells, AlphaScreen, ATP viability (AID 461;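 active means Her2 level under about 52% in both replicate screens, with viability over 70% of control, limit read from the data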;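 on Her2 level: lower value means less Her2 protein in the cells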;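 on viability: percent of carrier control wells set as 100% viability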); details: 18-24 h, measured here: SKBR3 viability, ATP luminescence, at 10 µM
[2] = target: Receptor tyrosine-protein kinase erbB-2 (Homo sapiens) (UniProt P04626); test: as above; details: 18-24 h, at 10 µM, stronger effect = lower value
[3] = SK-BR-3 cell growth inhibitors, pilot screen, 24 h, human (AID 572;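 active means viability at or below 10% of carrier control in both of two separate runs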;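 further: compound exposure lasted between 18 and 24 h rather than exactly 24 h; 100% = carrier-treated control wells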); details: SK-BR-3 viability, CellTiter-Glo luminescence, at 10 µM, stronger effect = lower value
[4] = HUVEC growth inhibition – cell-based, human, primary screen (AID 575); details: HUVEC proliferation, CellTiter-Glo luminescence, 72 h; at 10 µM; stronger effect = lower value;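 further: 100% = median of untreated cell wells with 0.1% DMSO on each plate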
In short: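 System: primary human umbilical vein endothelial cells; Quantity: 1250 endothelial cells in each well; Buffer or medium: supplemented EBM, 2% fetal bovine serum; Doses: one dose, 10 µM final, 0.1% DMSO; Incubation: 72 h compound incubation; Technique: ATP-based CellTiter-Glo luminescent read; Evaluation: percent of median DMSO-control luminescence; Controls: vehicle and MePR control wells.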

[5] = growth inhibitors of H69AR lung tumor, primary screen, human, duplicate replicates (AID 580;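 active means viability at or under a set limit in both replicates, limit being median viability minus 3 SD, cut at about 48% in these data, passing the limit was not always enough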;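 further: 100% = mean luminescence of untreated wells and 0% = no signal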); details: H69AR lung tumor cells viability, ATP luminescence, 72 h; at 10 µM; stronger effect = lower value
[6] = reversal of MRP1-mediated doxorubicin resistance, pilot screen, H69AR cells, doxorubicin co-treatment (AID 601;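 active means viability loss from added drug above about 55%, and viability with drug at most 40%, in both replicates, limit read from the data, passing the limit was not always enough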); details: CellTiter-Glo, 72 h, at 10 µM; for differential viability (reversal): stronger effect = higher value
[7] = 384-well plate pilot, post-Golgi transport modulator project, inhibition of yeast transport mutant growth (AID 636; in the data active means inhibition above about 31%); details: absorbance 615 nm, about 18 h, stronger effect = higher value
[8] = growth suppression of yeast trafficking mutant, preliminary HTS, modulators of trafficking downstream of Golgi apparatus project, 1536-format plate, OD 615 nm (AID 637; in the data active means inhibition above about 30%); details: yeast transport mutant growth, absorbance 615 nm, 18 h; stronger effect = higher value
[9] = H69AR cells + 2 uM doxorubicin, measured here: viability with 2 uM doxorubicin, stronger effect = lower value
[10] = H69AR cells, compound alone cytotoxicity

Sequence of Receptor tyrosine-protein kinase erbB-2 (Homo sapiens) (P04626 whole entry, looked up): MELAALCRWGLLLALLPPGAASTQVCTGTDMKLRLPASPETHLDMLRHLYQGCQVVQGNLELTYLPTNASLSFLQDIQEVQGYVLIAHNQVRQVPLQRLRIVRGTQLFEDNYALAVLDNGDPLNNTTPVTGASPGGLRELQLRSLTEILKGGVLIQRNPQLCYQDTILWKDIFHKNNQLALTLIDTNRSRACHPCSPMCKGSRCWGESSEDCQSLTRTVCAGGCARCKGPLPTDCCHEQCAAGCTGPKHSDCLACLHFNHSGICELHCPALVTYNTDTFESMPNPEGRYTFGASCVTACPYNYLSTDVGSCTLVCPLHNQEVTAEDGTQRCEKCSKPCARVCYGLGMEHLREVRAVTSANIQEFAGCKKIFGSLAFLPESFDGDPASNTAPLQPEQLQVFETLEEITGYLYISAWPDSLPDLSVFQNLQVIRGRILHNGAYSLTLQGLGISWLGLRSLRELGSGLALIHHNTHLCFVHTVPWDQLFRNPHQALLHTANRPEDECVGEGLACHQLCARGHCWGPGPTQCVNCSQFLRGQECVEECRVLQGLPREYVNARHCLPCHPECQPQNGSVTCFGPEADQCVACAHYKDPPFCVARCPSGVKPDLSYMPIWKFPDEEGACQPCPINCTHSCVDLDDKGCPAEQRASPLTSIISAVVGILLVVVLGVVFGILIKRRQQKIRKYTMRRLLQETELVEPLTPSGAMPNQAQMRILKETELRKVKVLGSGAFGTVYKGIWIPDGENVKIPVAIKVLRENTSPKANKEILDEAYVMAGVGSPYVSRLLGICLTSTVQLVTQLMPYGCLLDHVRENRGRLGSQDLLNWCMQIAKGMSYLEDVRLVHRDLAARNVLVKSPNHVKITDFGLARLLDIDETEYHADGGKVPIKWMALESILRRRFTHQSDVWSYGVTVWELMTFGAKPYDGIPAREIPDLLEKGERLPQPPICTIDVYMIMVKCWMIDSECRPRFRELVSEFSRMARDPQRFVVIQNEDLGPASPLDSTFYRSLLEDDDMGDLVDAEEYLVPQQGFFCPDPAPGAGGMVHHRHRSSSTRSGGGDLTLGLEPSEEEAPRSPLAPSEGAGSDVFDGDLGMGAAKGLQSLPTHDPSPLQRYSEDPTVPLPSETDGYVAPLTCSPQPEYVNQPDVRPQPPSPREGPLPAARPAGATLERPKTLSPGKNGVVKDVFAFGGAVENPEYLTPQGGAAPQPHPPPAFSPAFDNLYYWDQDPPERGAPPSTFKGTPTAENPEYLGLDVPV

| Compound | viability [1] | Her2 level [2] | viability [3] | viability [4] | viability [5] | differential viability (reversal) ([6]; H69AR cells + 2 uM doxorubicin) | viability [6, 9] | viability [6, 10] | inhibition [7] | inhibition [8] |
| --- | --- | --- | --- | --- | --- | --- | --- | --- | --- | --- |
| COc1ccc(OC)c(S(=O)(=O)N2CCC(C(=O)NCC3CCCO3)CC2)c1 (stereo not given) | 101% | 84.5% (inactive) | 101% (inactive) | 106% (inactive) | 98.9% (inactive) | 8.66% (inactive) | 90.2% | 98.9% | -6.27% (inactive) | -3.49% (inactive) |
| CCC(C)OC(=O)n1ccc(C(=O)Nc2nccs2)n1 (stereo not given) | 106% | 84% (inactive) | 106% (inactive) | 91.4% (inactive) | 91.4% (inactive) | -4.24% (inactive) | 95.6% | 91.4% | 0.53% (inactive) | -4.19% (inactive) |
| COc1ccc(C(=O)Nc2ccc(S(=O)(=O)NC(C)=O)cc2)cc1 | 120% | 100% (inactive) | 120% (inactive) | 96.5% (inactive) | 93.1% (inactive) | -5.71% (inactive) | 98.8% | 93.1% | -4.13% (inactive) | -2.26% (inactive) |
| Cc1nc2ccc(S(=O)(=O)NCC(=O)O)cc2s1 | 102% | 100% (inactive) | 102% (inactive) | 110% (inactive) | 107% (inactive) | 5.9% (inactive) | 101% | 107% | -1.84% (inactive) | -6.19% (inactive) |
| O=S(=O)(CCOc1ccccc1)c1nc2ccccc2[nH]1 | 104% | 18.5% (active) | 104% (inactive) | 54.7% (inactive) | 1.98% (active) | 0.22% (inactive) | 1.77% | 1.98% | -3.95% (inactive) | 3.11% (inactive) |
| CCOC(=O)N1CCC(O)(c2cc(C)c(C)cc2C)CC1 | 102% | 95.5% (inactive) | 102% (inactive) | 109% (inactive) | 99.4% (inactive) | 9.24% (inactive) | 90.2% | 99.4% | -4.19% (inactive) | -5% (inactive) |
| O=C(NCC1COCCO1)C1CCN(S(=O)(=O)c2ccccc2)CC1 (stereo not given) | 90% | 119% (inactive) | 90% (inactive) | 106% (inactive) | 109% (inactive) | 10.3% (inactive) | 99.2% | 109% | 1.2% (inactive) | -7.26% (inactive) |
| CCOC(=O)Cn1c2c(c(=N)c3ccccc31)CCC2 | 122% | 98% (inactive) | 122% (inactive) | 89.4% (inactive) | 92.6% (inactive) | 2.31% (inactive) | 90.3% | 92.6% | -6.27% (inactive) | -1.15% (inactive) |
| COC(=O)c1cc(Br)c(=O)n(CCC2=CCCCC2)c1 | 81.5% | 99.5% (inactive) | 81.5% (inactive) | 92.5% (inactive) | 89.9% (inactive) | 1.54% (inactive) | 88.4% | 89.9% | -0.27% (inactive) | 6.89% (inactive) |
| Cc1c(C(=O)O)c(-c2ccccc2)nn1-c1ccccc1 | 103% | 104% (inactive) | 103% (inactive) | 96.9% (inactive) | 92.1% (inactive) | 4.64% (inactive) | 87.5% | 92.1% | -2.99% (inactive) | -2.3% (inactive) |
| CCN(Cc1cc2cc(OC)ccc2[nH]c1=O)C(=O)c1ccncc1 | 89% | 100% (inactive) | 89% (inactive) | 97.8% (inactive) | 99.5% (inactive) | -3.88% (inactive) | 103% | 99.5% | -2.13% (inactive) | 9.05% (inactive) |
| CCn1cc(C(=O)N=c2sc3ccccc3n2C)c(=O)c2ccc(C)nc21 | 92.5% | 84.5% (inactive) | 92.5% (inactive) | 80.3% (inactive) | 95.7% (inactive) | 7.91% (inactive) | 87.8% | 95.7% | 1.41% (inactive) | -2.83% (inactive) |
| COCc1ccccc1Cn1cnc2c1c(=O)n(C)c(=O)n2C | 99% | 77.5% (inactive) | 99% (inactive) | 85.8% (inactive) | 101% (inactive) | 8.8% (inactive) | 92.7% | 101% | -5% (inactive) | 0.49% (inactive) |
| CSc1nnc2c3ccccc3n(CCc3ccccc3)c2n1 | 90% | 100% (inactive) | 90% (inactive) | 68.6% (inactive) | 89.4% (inactive) | 3.33% (inactive) | 86.1% | 89.4% | -1.35% (inactive) | 46.2% (active) |
| Cc1cc(NC(=O)COC(=O)c2cccc(S(=O)(=O)N3CCOCC3)c2)no1 | 112% | 88% (inactive) | 112% (inactive) | 92.4% (inactive) | 91.1% (inactive) | 6.37% (inactive) | 84.8% | 91.1% | -5% (inactive) | 1.9% (inactive) |
| CCOC(=O)c1[nH]c2ccc(Br)cc2c1NC(=O)CNC | 93% | 99.5% (inactive) | 93% (inactive) | 101% (inactive) | 87.3% (inactive) | -0.115% (inactive) | 87.5% | 87.3% | -2.37% (inactive) | 8.85% (inactive) |
| CCCCn1c(SCC(=O)c2ccc3c(c2)OCCO3)nnc1-c1ccco1 | 94.5% | 104% (inactive) | 94.5% (inactive) | 81.8% (inactive) | 95% (inactive) | 1.53% (inactive) | 93.4% | 95% | 1.73% (inactive) | 16.1% (inactive) |
| CCOCCCNC(=O)C1CCN(S(=O)(=O)N(CC(C)C)CC(C)C)CC1 | 121% | 100% (inactive) | 121% (inactive) | 97.9% (inactive) | 111% (inactive) | 24% (inactive) | 87.3% | 111% | -4.13% (inactive) | 2.1% (inactive) |
| Cc1ccc2[nH]c(=O)c(CN(Cc3ccc4c(c3)OCO4)Cc3nnnn3Cc3ccco3)cc2c1 | 102% | 93% (inactive) | 102% (inactive) | 106% (inactive) | 88.9% (inactive) | -3.68% (inactive) | 92.6% | 88.9% | -2.99% (inactive) | -3.49% (inactive) |
| COc1ccc(/C(O)=C2/C(=O)C(=O)N(CC3CCCO3)C2c2cccc(OC)c2)cc1 (stereo not given) | 106% | 87.5% (inactive) | 106% (inactive) | 81.9% (inactive) | 94.2% (inactive) | 7.73% (inactive) | 86.5% | 94.2% | -4.93% (inactive) | 2.3% (inactive) |
| Cc1ccc2c(c1)NC(=O)C(CC(=O)NC1CCCCC1C)O2 (stereo not given) | 110% | 86.5% (inactive) | 110% (inactive) | 103% (inactive) | 97.1% (inactive) | -3.58% (inactive) | 101% | 97.1% | -2.53% (inactive) | -1.15% (inactive) |
| Fc1ccccc1-c1nc(-c2ccccc2)no1 | 85.5% | 69% (inactive) | 85.5% (inactive) | 81.4% (inactive) | 111% (inactive) | 19.6% (inactive) | 90.9% | 111% | 1.05% (inactive) | -3.87% (inactive) |
| COC(=O)c1cc(O)c(OCc2ccccc2)c(O)c1 | 88% | 98% (inactive) | 88% (inactive) | 114% (inactive) | 94.3% (inactive) | 18% (inactive) | 76.3% | 94.3% | 2.63% (inactive) | -7.09% (inactive) |
| CCCCCCn1c(SCCCC)nc2c1c(=O)[nH]c(=O)n2C | 93.5% | 99% (inactive) | 93.5% (inactive) | 72.7% (inactive) | 88.2% (inactive) | 0.76% (inactive) | 87.5% | 88.2% | -5.07% (inactive) | -5% (inactive) |
| CC(C)C(=O)Nc1nnc(CCc2nnc(NC(=O)C(C)C)s2)s1 | 99% | 97% (inactive) | 99% (inactive) | 106% (inactive) | 93.6% (inactive) | 2.27% (inactive) | 91.3% | 93.6% | -4.61% (inactive) | 0.16% (inactive) |
| COc1ccccc1OCCOc1ccccc1/C=N/n1cnnc1 | 81.5% | 104% (inactive) | 81.5% (inactive) | 96.4% (inactive) | 70.9% (inactive) | -22.5% (inactive) | 93.5% | 70.9% | 1.28% (inactive) | -5% (inactive) |
| CCN1CCCC1CN=Cc1c(O)n(-c2ccccc2)c(=O)c2ccccc12 (stereo not given) | 82% | 106% (inactive) | 82% (inactive) | 96.9% (inactive) | 92.9% (inactive) | -2.08% (inactive) | 95% | 92.9% | -6.89% (inactive) | -2.54% (inactive) |
| COc1ccccc1-c1nnc(SCc2ccccn2)n1C | 94% | 107% (inactive) | 94% (inactive) | 113% (inactive) | 80.6% (inactive) | -10.8% (inactive) | 91.4% | 80.6% | 7.53% (inactive) | 9.37% (inactive) |
